Reference: ChEMBL document CHEMBL4321859, “Unforeseen Possibilities To Investigate the Regulation of Polyamine Metabolism Revealed by Novel C-Methylated Spermine Derivatives” (J Med Chem, 2019)

Tests used:
[1] = Drug uptake in human DU145 cells assessed as reduction in [14C]-spermine uptake at 1 to 100 uM by competition based assay; format: ADME, cell-based; details: du-145, 100 µM
DU-145 [2] = test: Downregulation of intracellular putrescine level in human DU145 Cells assessed per ug DNA at 100 uM after 6 hrs by HPLC method (reference value: 40 +/- 2 pmol/ug); format: functional
Procedure, shortened: (§1)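 DU145 cells exposed to 100 μM analogue for 6 h or 3 days, with or without 1 mM aminoguanidine. Cells were lysed in 50 mM potassium phosphate pH 7.2 with EDTA, Triton X-100 and DTT. Lysate was mixed with sulphosalicylic acid containing diaminoheptane as internal standard. Polyamines, analogue and MeSpd were measured by HPLC and normalized to DNA (PicoGreen), expressed as pmol/μg DNA. Means ± SD, n = 3.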

DU-145 [3] = test: Downregulation of intracellular putrescine level in human DU145 Cells assessed per ug DNA at 100 uM after 3 days by HPLC method (reference value: 19 +/- 2 pmol/ug); format: functional; procedure, shortened: as §1
DU-145 [4] = test: Downregulation of intracellular spermidine level in human DU145 Cells assessed per ug DNA at 100 uM after 6 hrs by HPLC method (reference value: 134 +/- 7 pmol/ug); format: functional; procedure, shortened: as §1
DU-145 [5] = test: Downregulation of intracellular spermidine level in human DU145 Cells assessed per ug DNA at 100 uM after 3 days by HPLC method (reference value: 123 +/- 3 pmol/ug); format: functional; procedure, shortened: as §1
DU-145 [6] = test: Downregulation of intracellular spermidine level in human DU145 Cells assessed per ug DNA at 100 uM after 3 days in presence of SSAO inhibitor aminoguanidine by HPLC method (reference value: 175 +/- 5 pmol/ug); format: functional; procedure, shortened: as §1
DU-145 [7] = test: Downregulation of intracellular spermine level in human DU145 Cells at 100 uM after 6 hrs by HPLC method (reference value: 106 +/- 4 pmol/ug); format: functional; procedure, shortened: as §1
DU-145 [8] = test: Downregulation of intracellular spermine level in human DU145 Cells at 100 uM after 3 days by HPLC method (reference value: 102 +/- 4 pmol/ug); format: functional; procedure, shortened: as §1
DU-145 [9] = test: Downregulation of intracellular spermine level in human DU145 Cells assessed per ug DNA at 100 uM after 3 days in presence of SSAO inhibitor aminoguanidine by HPLC method (reference value: 157 +/- 8 pmol/ug); format: functional; procedure, shortened: as §1
DU-145 [10] = test: Downregulation of intracellular N1-acetylspermidine level in human DU145 cells assessed per ug DNA at 100 uM after 6 hrs by HPLC method (Rvb < 3 pmol/ug); format: functional; procedure, shortened: as §1
DU-145 [11] = test: Downregulation of intracellular N1-acetylspermidine level in human DU145 cells assessed per ug DNA at 100 uM after 3 days by HPLC method (reference value: 3 pmol/ug); format: functional; procedure, shortened: as §1
DU-145 [12] = test: Downregulation of intracellular N1-acetylspermidine level in human DU145 cells assessed per ug DNA at 100 uM after 3 days in presence of SSAO inhibitor aminoguanidine by HPLC method (reference value: 3 +/- 1 pmol/ug); format: functional; procedure, shortened: as §1
[13] = Drug level in human DU145 cells assessed per ug DNA at 100 uM after 6 hrs by HPLC method; format: ADME, cell-based; details: du-145, 6 h; procedure, shortened: as §1
[14] = Drug level in human DU145 cells assessed per ug DNA at 100 uM after 3 days by HPLC method; format: ADME, cell-based; details: du-145, 72 h; procedure, shortened: as §1
[15] = Drug level in human DU145 cells at 100 uM in presence of SSAO inhibitor aminoguanidine after 3 days by HPLC method; format: ADME, cell-based; details: du-145, 72 h; procedure, shortened: as §1
[16] = Drug metabolism in human DU145 cells at 100 uM assessed as methylspermidine metabolite level assessed per ug DNA after 3 days by HPLC method; format: ADME, cell-based; details: du-145, 72 h; procedure, shortened: as §1
[17] = Drug metabolism in human DU145 cells at 100 uM assessed as methylspermidine metabolite level assessed per ug DNA in presence of SSAO inhibitor aminoguanidine after 3 days by HPLC method; format: ADME, cell-based; details: du-145, 72 h; procedure, shortened: as §1
[18] = biological target: Peroxisomal N(1)-acetyl-spermine/spermidine oxidase (Homo sapiens, UniProt Q6QHF9); test: (§2) Inhibition of recombinant human APAO at 50 uM using N1-acetylspermidine level as substrate relative to control; details: 50 µM
Sequence of Peroxisomal N(1)-acetyl-spermine/spermidine oxidase (Q6QHF9 whole entry): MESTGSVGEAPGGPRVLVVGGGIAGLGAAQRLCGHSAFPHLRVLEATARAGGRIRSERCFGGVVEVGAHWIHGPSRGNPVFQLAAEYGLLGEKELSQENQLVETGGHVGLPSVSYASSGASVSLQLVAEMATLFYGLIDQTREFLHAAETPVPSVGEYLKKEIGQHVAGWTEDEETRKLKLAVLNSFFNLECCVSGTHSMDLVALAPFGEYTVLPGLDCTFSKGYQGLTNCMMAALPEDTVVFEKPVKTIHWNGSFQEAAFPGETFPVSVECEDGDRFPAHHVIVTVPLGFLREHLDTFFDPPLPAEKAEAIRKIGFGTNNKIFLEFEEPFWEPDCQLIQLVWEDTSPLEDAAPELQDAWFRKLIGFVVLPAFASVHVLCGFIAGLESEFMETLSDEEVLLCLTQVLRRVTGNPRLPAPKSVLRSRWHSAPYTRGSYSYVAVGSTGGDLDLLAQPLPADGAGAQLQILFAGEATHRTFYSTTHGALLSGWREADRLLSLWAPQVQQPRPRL
Procedure, shortened: (§3)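 Competition with natural substrate at fixed 50 μM: spermine for purified bovine plasma SSAO and human recombinant SMOX, N1-acetylspermidine for human recombinant APAO. Analogue tested at 50 μM, with activity expressed relative to reaction without analogue.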

DU-145 [19] = test: Cytotoxicity against human DU145 cells at 100 uM after 3 days; format: cell-based; details: du-145, 72 h
Procedure, shortened: (§4)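 DU145 cells grown in high-glucose DMEM with 10% heat-inactivated FBS, 2 mM L-glutamine and gentamycin at 37 °C, 5% CO2. Treated 3 days with 100 μM analogue, with or without 1 mM aminoguanidine. Cells harvested by trypsinization and counted electronically (Coulter counter). Means ± SD, n = 3.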

DU-145 [20] = test: Cytotoxicity against human DU145 cells at 100 uM in presence of SSAO inhibitor aminoguanidine after 3 days; format: cell-based; details: du-145, 72 h; procedure, shortened: as §4
[21] = Drug metabolism in human DU145 cells at 100 uM assessed as methylspermidine metabolite level assessed per ug DNA after 6 hrs by HPLC method; format: ADME, cell-based; details: du-145, 6 h; procedure, shortened: as §1
[22] = biological target: T1, Amine oxidase [copper-containing] 3 (Bos taurus, UniProt Q9TTK6); test: Substrate activity at bovine plasma SSAO at 5 mM relative to spermine; format: ADME; details: cattle, 5000 µM
T1 sequence (Q9TTK6 whole entry): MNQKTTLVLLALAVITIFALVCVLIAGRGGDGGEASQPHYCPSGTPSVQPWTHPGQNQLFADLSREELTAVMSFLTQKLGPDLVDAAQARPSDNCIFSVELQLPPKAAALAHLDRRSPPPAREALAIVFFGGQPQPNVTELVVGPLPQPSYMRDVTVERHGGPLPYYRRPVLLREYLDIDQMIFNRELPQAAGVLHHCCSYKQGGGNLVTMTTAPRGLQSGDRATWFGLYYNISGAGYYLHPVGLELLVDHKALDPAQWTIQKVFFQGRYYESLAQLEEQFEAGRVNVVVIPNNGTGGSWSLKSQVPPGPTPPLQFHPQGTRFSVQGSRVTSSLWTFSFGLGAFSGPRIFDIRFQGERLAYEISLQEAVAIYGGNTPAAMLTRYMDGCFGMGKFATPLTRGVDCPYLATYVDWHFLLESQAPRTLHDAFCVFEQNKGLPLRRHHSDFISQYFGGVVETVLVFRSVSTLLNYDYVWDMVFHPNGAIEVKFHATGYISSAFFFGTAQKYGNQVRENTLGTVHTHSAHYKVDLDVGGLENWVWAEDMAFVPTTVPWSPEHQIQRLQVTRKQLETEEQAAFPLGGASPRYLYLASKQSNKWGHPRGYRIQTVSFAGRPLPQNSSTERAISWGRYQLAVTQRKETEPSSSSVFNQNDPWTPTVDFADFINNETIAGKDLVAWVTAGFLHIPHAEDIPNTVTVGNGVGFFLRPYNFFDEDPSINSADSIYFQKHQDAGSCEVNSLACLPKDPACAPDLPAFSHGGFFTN
Procedure, shortened: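 Purified bovine plasma SSAO given analogue as substrate at 5 mM, the same saturating concentration used for spermine. Activity compared with spermine. Means ± SD, n = 3.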

[23] = biological target: APAO (peroxisomal N(1)-acetyl-spermine/spermidine oxidase) (Homo sapiens, UniProt Q6QHF9); test: as §2; details: recombinant human APAO, probe N1-acetylspermidine; procedure, shortened: as §3
Sequence of APAO (peroxisomal N(1)-acetyl-spermine/spermidine oxidase) (Q6QHF9 whole entry): as the sequence (Q6QHF9 whole entry) above

With `CC(N)CCNCCCCNCCC(C)N` (stereo unspecified) the Activity [1] was “Active”, the Activity (DU-145 [2]) was 15 pmol and the Activity (DU-145 [3]) was under 3 pmol. For the same compound, the Activity (DU-145 [4]) was 105 pmol, the Activity (DU-145 [5]) was 13 pmol and the Activity (DU-145 [6]) was 3 pmol. The Activity (DU-145 [7]) was 84 pmol, the Activity (DU-145 [8]) was 27 pmol and the Activity (DU-145 [9]) was 19 pmol. For the same compound, the Activity (DU-145 [10]) was 5 pmol, the Activity (DU-145 [11]) was under 3 pmol and the Activity (DU-145 [12]) was under 3 pmol. It also gave a Drug uptake [13] of 70 pmol, a Drug uptake [14] of 168 pmol and a Drug uptake [15] of 217 pmol. The Drug metabolism [16] was 4 pmol, the Drug metabolism [17] was 10 pmol and the “inhibition (INH)” value [18] was “Not Active”. The Activity (DU-145 [19]) was “Non-Toxic” and the Activity (DU-145 [20]) was “Non-Toxic”.

For `CC(CCN)NCCCCNC(C)CCN` (stereo unspecified), the Activity [1] was “Active”, the Activity (DU-145 [2]) was 27 pmol and the Activity (DU-145 [3]) was 12 pmol. For the same compound, the Activity (DU-145 [4]) was 79 pmol, the Activity (DU-145 [5]) was 34 pmol and the Activity (DU-145 [6]) was 31 pmol. The Activity (DU-145 [7]) was 80 pmol, the Activity (DU-145 [8]) was 69 pmol and the Activity (DU-145 [9]) was 68 pmol. It also gave an Activity (DU-145 [10]) of 3 pmol, an Activity (DU-145 [11]) of under 3 pmol and a Drug uptake [13] of 26 pmol. For the same compound, the Drug uptake [14] was 29 pmol, the Drug uptake [15] was 191 pmol and the Drug metabolism [21] was 34 pmol. The Drug metabolism [16] was 116 pmol, the Drug metabolism [17] was 44 pmol and the Activity [22] was 30%. For the same compound, the inhibition at 50 µM [23] was 45%, the Activity (DU-145 [19]) was “Non-Toxic” and the Activity (DU-145 [20]) was “Non-Toxic”.

In the case of `CC(CN)CNCCCCNCC(C)CN` (stereo unspecified), the Activity [1] is reported as “Active”, the Activity (DU-145 [2]) is reported as 10 pmol and the Activity (DU-145 [3]) is reported as under 3 pmol. For the same compound, the Activity (DU-145 [4]) was 99 pmol, the Activity (DU-145 [5]) was 13 pmol and the Activity (DU-145 [6]) was under 3 pmol. For the same compound, the Activity (DU-145 [7]) was 76 pmol, the Activity (DU-145 [8]) was 40 pmol and the Activity (DU-145 [9]) was 33 pmol. For the same compound, the Activity (DU-145 [10]) was 4 pmol, the Drug uptake [13] was 59 pmol and the Drug uptake [14] was 147 pmol. The Drug uptake [15] was 222 pmol, the Drug metabolism [16] was 20 pmol and the “inhibition (INH)” value [18] was “Not Active”. The Activity (DU-145 [19]) was “Non-Toxic” and the Activity (DU-145 [20]) was “Non-Toxic”.

In the case of `NCCCNCCCCNCCCN` [SPERMINE], the Activity [1] is reported as “Active”, the Activity (DU-145 [19]) is reported as “Non-Toxic” and the Activity (DU-145 [20]) is reported as “Toxic”.
